In ChEMBL document CHEMBL3244161, “Azabicycloalkanes as analgetics. 3. Structure-activity relationships of 1-phenyl-6-azabicyclo[3.2.1]octanes and absolute stereochemistry of (+)-1-(3-hydroxyphenyl)-6-methyl-6-azabicyclo[3.2.1]octane and its 7-endo-methyl derivative” (J Med Chem, 1977):
Activity calls are given as the source filed them. No cut-off for these calls is given here.

What was measured:
[1] = test system: Mus musculus; assay: Analgesic activity in sc dosed mouse assessed as inhibition of AcOH-induced writhing; type: functional; conditions: Mus musculus, sc; read-out: ED50
[2] = test system: Mus musculus; assay: Analgesic activity in sc dosed mouse by hot-plate method; type: functional; conditions: Mus musculus, sc; read-out: ED50
[3] = test system: Mus musculus; assay: Analgesic activity in sc dosed mouse assessed as time duration of activity by hot-plate method; type: functional
[4] = Acute toxicity in sc dosed mouse; type: organism-based; conditions: in vivo
[5] = test system: Oryctolagus cuniculus; assay: Narcotic antagonist activity in iv dosed rabbit assessed as inhibition of morphine-induced respiratory depression; type: functional
In short: (§1)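 Rabbits given test compound iv; read-out is antagonism of morphine-induced respiratory depression; expressed as AD50 in mg/kg or as % antagonism at a fixed dose.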

[6] = test system: Rhesus monkey; assay: Narcotic antagonist activity in morphine-dependent rhesus monkey assessed as mild to moderate abstinence at 3 to 12 mg/kg; type: functional, organism-based; conditions: Macaca mulatta
In short: (§2)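 Compound given to nonwithdrawn morphine-dependent monkeys; scored as precipitation of abstinence syndrome, with severity graded from mild to severe over the stated dose range.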

[7] = test system: Rhesus monkey; assay: Suppression of abstinence syndrome in morphine-dependent rhesus monkey at 6 mg/kg; type: functional, organism-based; design: dose 6 mg/kg; conditions: Macaca mulatta
[8] = test system: Oryctolagus cuniculus; assay: Narcotic antagonist activity in rabbit assessed as inhibition of morphine-induced respiratory depression at 5 mg/kg, iv; type: functional; in short: as §1
[9] = test system: Rhesus monkey; assay: Narcotic antagonist activity in morphine-dependent rhesus monkey assessed as moderate to severe abstinence at 1.5 to 12 mg/kg; type: functional, organism-based; conditions: Macaca mulatta; in short: as §2
[10] = test system: Rhesus monkey; assay: Suppression of abstinence syndrome in morphine-dependent rhesus monkey at 1.5 mg/kg; type: functional, organism-based; design: dose 1.5 mg/kg; conditions: Macaca mulatta
[11] = test system: Mus musculus; assay: Analgesic activity in mouse assessed as inhibition of AcOH-induced writhing up to 22.5 mg/kg, sc; type: functional, organism-based; design: dose 22.5 mg/kg
[12] = test system: Mus musculus; assay: Analgesic activity in mouse by hot-plate method up to 100 mg/kg, sc; type: functional, organism-based; design: dose 100 mg/kg
[13] = test system: Rhesus monkey; assay: Narcotic antagonist activity in morphine-dependent rhesus monkey assessed as mild to severe abstinence at 2.5 to 20 mg/kg; type: functional, organism-based; conditions: Macaca mulatta; in short: as §2
[14] = test system: Rhesus monkey; assay: Suppression of abstinence syndrome in morphine-dependent rhesus monkey at 5 mg/kg; type: functional, organism-based; design: dose 5 mg/kg; conditions: Macaca mulatta
[15] = test system: Rhesus monkey; assay: Narcotic antagonist activity in morphine-dependent rhesus monkey assessed as precipitation of abstinence up to 8 mg/kg; type: functional, organism-based; design: dose 8 mg/kg; conditions: Macaca mulatta; in short: as §2
[16] = test system: Rhesus monkey; assay: Suppression of abstinence syndrome in morphine-dependent rhesus monkey at 8 mg/kg; type: functional, organism-based; design: dose 8 mg/kg; conditions: Macaca mulatta
[17] = test system: Rhesus monkey; assay: Narcotic antagonist activity in morphine-dependent rhesus monkey assessed as mild to severe abstinence at 2 mg/kg; type: functional, organism-based; design: dose 2 mg/kg; conditions: Macaca mulatta; in short: as §2
[18] = test system: Rhesus monkey; assay: Suppression of abstinence syndrome in morphine-dependent rhesus monkey up to 16 mg/kg; type: functional, organism-based; design: dose 16 mg/kg; conditions: Macaca mulatta
[19] = test system: Rhesus monkey; assay: Suppression of abstinence syndrome in morphine-dependent rhesus monkey up to 8 mg/kg; type: functional, organism-based; design: dose 8 mg/kg; conditions: Macaca mulatta
[20] = test system: Oryctolagus cuniculus; assay: Narcotic antagonist activity in rabbit assessed as inhibition of morphine-induced respiratory depression up to 1 mg/kg, iv; type: functional, organism-based; design: dose 1 mg/kg; in short: as §1
[21] = test system: Rhesus monkey; assay: Suppression of abstinence syndrome in morphine-dependent rhesus monkey up to 6 mg/kg; type: functional, organism-based; design: dose 6 mg/kg; conditions: Macaca mulatta
[22] = test system: Rhesus monkey; assay: Narcotic antagonist activity in morphine-dependent rhesus monkey assessed as mild to severe abstinence at 2 to 8 mg/kg; type: functional, organism-based; conditions: Macaca mulatta; in short: as §2
[23] = test system: Rhesus monkey; assay: Suppression of abstinence syndrome in morphine-dependent rhesus monkey at 1 mg/kg; type: functional, organism-based; design: dose 1 mg/kg; conditions: Macaca mulatta
[24] = test system: Rhesus monkey; assay: Narcotic antagonist activity in morphine-dependent rhesus monkey assessed as mild to severe abstinence at 1 to 8 mg/kg; type: functional, organism-based; conditions: Macaca mulatta; in short: as §2

| Compound | ED50 [1] [mg/kg] | ED50 [2] [mg/kg] | Time [3] [min] | LD50 [4] [mg/kg] | AD50 [5] [mg/kg] | also measured |
| --- | --- | --- | --- | --- | --- | --- |
| CN1C[C@]2(c3cccc(O)c3)CCC[C@H]1C2 | 3.7 | 3.6 | 140 | 90.7 | 4.1 | Activity [6]: Active; Activity [7]: inactive |
| Br.C[C@H]1N(C)[C@H]2CCC[C@]1(c1cccc(O)c1)C2 | 1.2 | 2.9 | 148.6 | 123 |  | inhibition in vivo at 5 mg/kg [8]: 42%; Activity [9]: Active; Activity [10]: inactive |
| Br.C[C@@H]1N(C)[C@@H]2CCC[C@@]1(c1cccc(O)c1)C2 |  |  |  | 82.7 |  | Activity [11]: inactive; Activity [12]: inactive; inhibition in vivo at 5 mg/kg [8]: 48%; Activity [13]: Active; Activity [14]: inactive |
| CN1CC2(c3cccc(O)c3)CCCC1C2 (racemic) | 12.3 | 14.3 | 137 | 133 | 3.1 | Activity [15]: inactive; Activity [16]: inactive |
| COc1cccc(C23CCCC(C2)N(CCCC(=O)c2ccc(F)cc2)C3)c1.Cl (racemic) | 3 | 4.2 |  | > 225 |  | Activity [17]: inactive; Activity [18]: inactive |
| CC1N(CC2CC2)C2CCCC1(c1cccc(O)c1)C2.Cl (racemic) | 2.2 | 5.8 |  | 59.8 | 0.1 | Activity [19]: inactive |
| CC1N(CCc2ccccc2)C2CCCC1(c1cccc(O)c1)C2.Cl (racemic) | 0.61 | 0.3 |  | 27.6 |  | inhibition [20]: inactive; Activity [21]: inactive |
| CC1N(C)C2CCCC1(c1cccc(O)c1)C2 (racemic; 8) |  |  |  |  |  | Activity [22]: Active; Activity [23]: inactive |
| CC(=O)Oc1cccc(C23CCCC(C2)N(C)C3C)c1 (single isomer, unassigned; (+)) |  |  |  |  |  | Activity [24]: Active; Activity [23]: inactive |
